One assay has as its target Somatostatin receptor. Nature of the assay: Antagonism of in vitro SRIF inhibition of GH release in rat in vitro pituitary cell assay. The conditions noted are these: pituitary gland cell. The format is functional, cell-based. The procedure, abridged: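 Dispersed adult male rat anterior pituitary cells (trypsin/DNase), about 200 000 cells/well, cultured 4–5 days at 37 °C. GH measured by double-antibody RIA. IC50 versus SRIF, mean ± SEM of n dose–response curves.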

The target in assay [1] is Somatostatin receptor type 1 (Homo sapiens, UniProt P30872). The experiment in a line: The compound was tested for binding affinity against human Somatostatin receptor type 1. The method in brief:
(§1)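 Membranes from CHO-K1 cells transfected with the cloned human receptor. Terminated by filtration on PEI-soaked GF/C filters. Nonspecific binding defined with 1.0 μM SRIF. Mean ± SEM; single values are from one experiment.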

For assay [2], the target named is Somatostatin receptor type 2 (Homo sapiens, UniProt P30874). Nature of the assay: The compound was tested for binding affinity against human Somatostatin receptor type 2. The procedure, abridged: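 Membranes from CHO-K1 cells transfected with the cloned human sst2. Incubated 30 min at 37 °C with 0.05 nM [125I]MK-678 in HEPES pH 7.4 with BSA, MgCl2, Trasylol, bacitracin and PMSF. Filtration on PEI-soaked GF/C filters. Nonspecific binding defined with 1.0 μM SRIF. Mean ± SEM; single values are from one experiment.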

Assay [3] deals with Somatostatin receptor type 5 (Homo sapiens, UniProt P35346). The experiment in a line: The compound was tested for binding affinity against human Somatostatin receptor type 5. The procedure, abridged:
as §1

Assay [4] has as its target Somatostatin receptor type 4 (Homo sapiens, UniProt P31391). The experiment in a line: The compound was tested for binding affinity against human Somatostatin receptor type 4. The procedure, abridged: (§2)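 CHO-K1 cells stably transfected (calcium phosphate) with cloned human sst3 or sst4. Membranes made in ice-cold 50 mM Tris-HCl, resuspended in 10 mM Tris-HCl, then incubated 30 min at 37 °C with 0.05 nM [125I]Tyr11-SRIF in HEPES pH 7.4 with BSA, MgCl2 and protease inhibitors. Filtered on GF/C; nonspecific binding with 1.0 µM SRIF. Mean ± SEM, or one experiment.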

For assay [5], the target named is Somatostatin receptor type 3 (Homo sapiens, UniProt P32745). Nature of the assay: The compound was tested for binding affinity against human Somatostatin receptor type 3. The procedure, abridged: as §2

SMILES strings stand for the structures.

From ChEMBL document CHEMBL1132220 (J Med Chem, 1999) come the findings set out here.

As a reminder, the IC50 is the midpoint of a concentration-inhibition curve. Low readings indicate greater potency in that assay, high ones weaker potency in that assay. The term Ki denotes a measure of affinity in units of concentration, obtained from inhibition or displacement. A high value points to lower affinity.

Sequence of Somatostatin receptor type 5 (P35346 whole entry): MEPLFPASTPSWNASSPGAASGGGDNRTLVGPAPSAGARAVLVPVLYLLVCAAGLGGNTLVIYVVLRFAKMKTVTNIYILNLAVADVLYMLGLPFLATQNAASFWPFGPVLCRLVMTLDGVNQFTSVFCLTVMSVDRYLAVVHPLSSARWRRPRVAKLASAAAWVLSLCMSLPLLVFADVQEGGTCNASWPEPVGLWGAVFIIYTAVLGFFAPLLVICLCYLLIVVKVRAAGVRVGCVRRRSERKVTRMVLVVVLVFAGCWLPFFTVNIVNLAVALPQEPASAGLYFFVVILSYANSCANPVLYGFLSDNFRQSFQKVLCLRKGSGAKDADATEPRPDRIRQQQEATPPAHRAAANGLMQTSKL
Sequence of Somatostatin receptor type 2 (P30874 whole entry): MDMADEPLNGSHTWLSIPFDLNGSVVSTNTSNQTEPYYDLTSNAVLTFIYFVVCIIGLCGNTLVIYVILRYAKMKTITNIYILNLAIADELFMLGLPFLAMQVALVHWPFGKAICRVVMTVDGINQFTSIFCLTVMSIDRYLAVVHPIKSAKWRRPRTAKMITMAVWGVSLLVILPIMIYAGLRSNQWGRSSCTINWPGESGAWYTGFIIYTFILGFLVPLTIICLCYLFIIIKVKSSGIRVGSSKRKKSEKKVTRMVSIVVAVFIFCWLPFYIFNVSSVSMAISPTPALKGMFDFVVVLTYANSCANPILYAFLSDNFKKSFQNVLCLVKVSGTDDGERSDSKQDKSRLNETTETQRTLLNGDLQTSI
Sequence of Somatostatin receptor type 1 (P30872 whole entry): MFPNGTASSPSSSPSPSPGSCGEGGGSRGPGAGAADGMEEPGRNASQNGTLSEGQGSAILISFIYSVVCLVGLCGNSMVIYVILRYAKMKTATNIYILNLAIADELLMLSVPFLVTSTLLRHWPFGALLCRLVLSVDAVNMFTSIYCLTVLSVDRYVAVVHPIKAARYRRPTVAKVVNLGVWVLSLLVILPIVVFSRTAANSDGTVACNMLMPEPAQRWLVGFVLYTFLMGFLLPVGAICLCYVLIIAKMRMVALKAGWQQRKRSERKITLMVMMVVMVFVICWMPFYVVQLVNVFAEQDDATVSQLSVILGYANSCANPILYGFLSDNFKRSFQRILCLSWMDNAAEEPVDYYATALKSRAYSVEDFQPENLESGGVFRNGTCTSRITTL
Sequence of Somatostatin receptor type 4 (P31391 whole entry): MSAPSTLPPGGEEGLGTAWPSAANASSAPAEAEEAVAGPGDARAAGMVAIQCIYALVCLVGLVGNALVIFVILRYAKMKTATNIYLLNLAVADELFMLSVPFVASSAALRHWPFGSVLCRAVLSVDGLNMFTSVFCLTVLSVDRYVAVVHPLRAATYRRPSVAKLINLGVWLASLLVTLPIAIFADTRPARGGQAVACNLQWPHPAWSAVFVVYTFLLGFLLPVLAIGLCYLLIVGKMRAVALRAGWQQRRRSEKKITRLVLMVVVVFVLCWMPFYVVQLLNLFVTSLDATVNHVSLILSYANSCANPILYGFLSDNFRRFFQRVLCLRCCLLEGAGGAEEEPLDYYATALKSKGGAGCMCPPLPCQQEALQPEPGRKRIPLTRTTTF
Sequence of Somatostatin receptor type 3 (P32745 whole entry): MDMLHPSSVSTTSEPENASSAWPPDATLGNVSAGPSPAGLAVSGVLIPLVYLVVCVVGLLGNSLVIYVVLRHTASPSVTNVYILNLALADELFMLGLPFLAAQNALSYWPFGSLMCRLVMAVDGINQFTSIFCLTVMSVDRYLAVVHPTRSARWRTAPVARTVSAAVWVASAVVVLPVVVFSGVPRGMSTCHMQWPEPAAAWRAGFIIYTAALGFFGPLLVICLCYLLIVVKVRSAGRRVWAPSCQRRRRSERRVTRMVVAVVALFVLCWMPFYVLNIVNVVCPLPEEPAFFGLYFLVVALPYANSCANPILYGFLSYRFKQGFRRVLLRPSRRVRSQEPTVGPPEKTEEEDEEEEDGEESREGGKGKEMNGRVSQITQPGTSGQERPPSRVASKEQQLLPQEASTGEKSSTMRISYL

Consider `CC(C)[C@H]1NC(=O)[C@H](CCCCN)NC(=O)[C@@H](Cc2c[nH]c3ccccc23)NC(=O)[C@H](Cc2cccnc2)NC(=O)[C@@H](NC(=O)[C@@H](N)Cc2ccc3ccccc3c2)CSSC[C@H](C(=O)N[C@@H](Cc2ccc(F)cc2)C(N)=O)NC1=O`, for which the IC50 against Somatostatin receptor is 150 nM.
For `CC(C)[C@@H]1NC(=O)[C@H](CCCCN)NC(=O)[C@@H](Cc2c[nH]c3ccccc23)NC(=O)[C@H](Cc2ccc(O)c(I)c2)NC(=O)C(NC(=O)[C@@H](N)Cc2ccc3ccccc3c2)CSSCC(C(=O)N[C@@H](Cc2ccc3ccccc3c2)C(N)=O)NC1=O` (stereo in doubt), on Somatostatin receptor, the IC50 is 20 nM.
On the same count and under the same terms, the figure for `CC(C)[C@H]1NC(=O)[C@H](CCCCN)NC(=O)[C@@H](Cc2c[nH]c3ccccc23)NC(=O)[C@H](Cc2c[nH]cn2)NC(=O)C(NC(=O)[C@@H](N)Cc2c(F)c(F)c(F)c(F)c2F)CSSCC(C(=O)N[C@@H](Cc2c(F)c(F)c(F)c(F)c2F)C(N)=O)NC1=O` (stereo in doubt) is 2410 nM; for `CC[C@H](C)[C@H]1NC(=O)[C@H](CCCCN)NC(=O)[C@@H](Cc2c[nH]c3ccccc23)NC(=O)[C@H](Cc2ccc(O)cc2)NC(=O)[C@@H](NC(=O)[C@@H](N)Cc2ccc(-c3ccccc3)cc2)CSSC[C@@H](C(=O)N[C@@H](Cc2ccc(-c3ccccc3)cc2)C(N)=O)NC1=O` it is 2110 nM; for `C[C@@H](O)[C@@H]1NC(=O)[C@H](CCCCN)NC(=O)[C@@H](Cc2c[nH]c3ccccc23)NC(=O)[C@H](Cc2ccccc2)NC(=O)[C@@H](NC(=O)[C@@H](N)Cc2ccc(Cl)cc2)CSSC[C@@H](C(=O)N[C@@H](Cc2ccc3ccccc3c2)C(N)=O)NC1=O` it is 1.4 nM.
On to `CC(C)[C@H]1NC(=O)[C@H](CCCCN)NC(=O)[C@@H](Cc2c[nH]c3ccccc23)NC(=O)[C@H](Cc2cccnc2)NC(=O)[C@@H](NC(=O)[C@@H](N)Cc2ccc(C#N)cc2)CSSC[C@H](C(=O)N[C@@H](Cc2ccc(C#N)cc2)C(N)=O)NC1=O`, for which the IC50 against Somatostatin receptor is recorded as 51 nM. Against the preceding compound, the IC50 is about 36-fold higher.
As to `C[C@@H]1NC(=O)[C@H](CCCCN)NC(=O)[C@@H](Cc2c[nH]c3ccccc23)NC(=O)[C@H](Cc2cccnc2)NC(=O)[C@@H](NC(=O)[C@@H](N)Cc2ccc3ccccc3c2)CSSC[C@@H](C(=O)N[C@@H](Cc2ccc3ccccc3c2)C(N)=O)NC1=O`, the IC50 on Somatostatin receptor turned out to be 425 nM. Against the preceding compound, the IC50 is about 8.3-fold higher.
On the same count and under the same terms, then `CC(C)[C@H]1NC(=O)[C@H](CCCCN)NC(=O)[C@@H](Cc2c[nH]c3ccccc23)NC(=O)[C@H](Cc2cccnc2)NC(=O)[C@@H](NC(=O)[C@@H](N)Cc2ccc(F)cc2)CSSC[C@H](C(=O)N[C@@H](Cc2ccc3ccccc3c2)C(N)=O)NC1=O`, with 6.5 nM.
Turning to `CC(C)[C@H]1NC(=O)[C@H](CCCCN)NC(=O)[C@@H](Cc2c[nH]c3ccccc23)NC(=O)[C@H](Cc2cccnc2)NC(=O)[C@@H](NC(=O)[C@@H](N)Cc2ccc(Cl)cc2)CSSC[C@H](C(=O)N[C@@H](Cc2ccc3ccccc3c2)C(N)=O)NC1=O`, the IC50 against Somatostatin receptor is on record as 2.6 nM.
Consider `CC(C)[C@H]1NC(=O)[C@H](CCCCN)NC(=O)[C@@H](Cc2c[nH]c3ccccc23)NC(=O)[C@H](Cc2cccnc2)NC(=O)[C@@H](NC(=O)[C@@H](N)Cc2cccc(F)c2)CSSC[C@H](C(=O)N[C@@H](Cc2cccc(F)c2)C(N)=O)NC1=O`, for which the half-maximal inhibitory concentration (IC50) at Somatostatin receptor is listed as 77 nM.
On to `CC(C)[C@H]1NC(=O)[C@H](CCCCN)NC(=O)[C@@H](Cc2c[nH]c3ccccc23)NC(=O)[C@H](Cc2ccccn2)NC(=O)[C@@H](NC(=O)[C@@H](N)Cc2c(F)c(F)c(F)c(F)c2F)CSSC[C@H](C(=O)N[C@@H](Cc2c(F)c(F)c(F)c(F)c2F)C(N)=O)NC1=O`, for which the IC50 on Somatostatin receptor was determined as 765 nM.
At Somatostatin receptor, `CC(C)[C@H]1NC(=O)[C@H](CCCCN)NC(=O)[C@@H](Cc2c[nH]c3ccccc23)NC(=O)[C@H](Cc2cccnc2)NC(=O)[C@@H](NC(=O)[C@@H](N)Cc2ccc(I)cc2)CSSC[C@H](C(=O)N[C@@H](Cc2ccc(I)cc2)C(N)=O)NC1=O` displayed an IC50 of 4 nM.
Still for that read-out and setting: the figure for `CC(C)[C@H]1NC(=O)[C@H](CCCCN)NC(=O)[C@@H](Cc2c[nH]c3ccccc23)NC(=O)[C@H](Cc2c[nH]cn2)NC(=O)C(NC(=O)[C@@H](N)Cc2ccc(F)cc2)CSSCC(C(=O)N[C@@H](Cc2ccc(F)cc2)C(N)=O)NC1=O` (stereo in doubt) is 105 nM.
At Somatostatin receptor, `CC(C)C[C@@H]1NC(=O)[C@H](CCCCN)NC(=O)[C@@H](Cc2c[nH]c3ccccc23)NC(=O)[C@H](Cc2cccnc2)NC(=O)[C@@H](NC(=O)[C@@H](N)Cc2ccc3ccccc3c2)CSSC[C@@H](C(=O)N[C@@H](Cc2ccc3ccccc3c2)C(N)=O)NC1=O` gave an IC50 of 48 nM. This IC50 lies about 2.2-fold lower than the previous one.
On to `CC(C)[C@H]1NC(=O)[C@H](CCCCN)NC(=O)[C@@H](Cc2c[nH]c3ccccc23)NC(=O)[C@H](Cc2cccnc2)NC(=O)[C@@H](NC(=O)[C@H](N)Cc2ccc(F)cc2)CSSC[C@H](C(=O)N[C@H](Cc2ccc(F)cc2)C(N)=O)NC1=O`, for which the IC50 at Somatostatin receptor turned out to be 74 nM.
On to `CC(C)[C@H]1NC(=O)[C@H](CCCCN)NC(=O)[C@@H](Cc2c[nH]c3ccccc23)NC(=O)[C@H](Cc2cccnc2)NC(=O)[C@@H](NC(=O)[C@@H](N)Cc2c(F)c(F)c(F)c(F)c2F)CSSC[C@H](C(=O)N[C@@H](Cc2c(F)c(F)c(F)c(F)c2F)C(N)=O)NC1=O`, for which the IC50 against Somatostatin receptor is listed as 292 nM.
In turn, `CC(C)[C@H]1NC(=O)[C@H](CCCCN)NC(=O)[C@@H](Cc2c[nH]c3ccccc23)NC(=O)[C@H](Cc2c[nH]cn2)NC(=O)C(NC(=O)[C@@H](N)Cc2ccccc2F)CSSCC(C(=O)N[C@@H](Cc2ccccc2F)C(N)=O)NC1=O` (stereo in doubt) gave an IC50 on Somatostatin receptor of 393 nM.
On Somatostatin receptor, `C[C@@H](O)[C@@H]1NC(=O)[C@H](CCCCN)NC(=O)[C@@H](Cc2c[nH]c3ccccc23)NC(=O)[C@H](Cc2ccccn2)NC(=O)C(NC(=O)[C@@H](N)Cc2ccc(Cl)cc2)CSSCC(C(=O)N[C@@H](Cc2ccc3ccccc3c2)C(N)=O)NC1=O` (stereo in doubt) yielded an IC50 of 135 nM.
For `C[C@@H](O)[C@@H]1NC(=O)[C@H](CCCCN)NC(=O)[C@@H](Cc2c[nH]c3ccccc23)NC(=O)[C@@H](Cc2ccccn2)NC(=O)C(NC(=O)[C@@H](N)Cc2ccc(Cl)cc2)CSSCC(C(=O)N[C@@H](Cc2ccc3ccccc3c2)C(N)=O)NC1=O` (stereo in doubt), the IC50 against Somatostatin receptor was determined as 2.7 nM.
`CC(C)(C)C[C@@H]1NC(=O)[C@H](CCCCN)NC(=O)[C@@H](Cc2c[nH]c3ccccc23)NC(=O)[C@H](Cc2cccnc2)NC(=O)C(NC(=O)[C@@H](N)Cc2ccc(Cl)cc2)CSSCC(C(=O)N[C@@H](Cc2ccc3ccccc3c2)C(N)=O)NC1=O` (stereo in doubt) came in with an IC50 against Somatostatin receptor of 125 nM.
For the compound `CC(C)[C@H]1NC(=O)[C@H](CCCCN)NC(=O)[C@@H](Cc2c[nH]c3ccccc23)NC(=O)[C@H](Cc2cccnc2)NC(=O)[C@@H](NC(=O)[C@@H](N)Cc2ccc(Cl)cc2)CSSC[C@H](C(=O)N[C@@H](Cc2ccc(Cl)cc2)C(N)=O)NC1=O`, the IC50 on Somatostatin receptor came to 3 nM.
Still for that read-out and setting: then `NCCCC[C@@H]1NC(=O)[C@@H](Cc2c[nH]c3ccccc23)NC(=O)[C@H](Cc2cccnc2)NC(=O)[C@@H](NC(=O)[C@@H](N)Cc2ccc3ccccc3c2)CSSC[C@@H](C(=O)N[C@@H](Cc2ccc3ccccc3c2)C(N)=O)NC(=O)CNC1=O`, with 1510 nM.
For `CC(C)[C@H]1NC(=O)[C@H](CCCCN)NC(=O)[C@@H](Cc2c[nH]c3ccccc23)NC(=O)[C@H](Cc2cccnc2)NC(=O)[C@@H](NC(=O)[C@@H](N)Cc2ccc3ccccc3c2)CSSC[C@H](C(=O)N[C@H](C(N)=O)C(c2ccccc2)c2ccccc2)NC1=O`, on Somatostatin receptor, the half-maximal inhibitory concentration (IC50) was determined as 91 nM.
Regarding `CC(C)[C@H]1NC(=O)[C@H](CCCCN)NC(=O)[C@@H](Cc2c[nH]c3ccccc23)NC(=O)[C@H](Cc2cccnc2)NC(=O)[C@@H](NC(=O)[C@@H](N)Cc2ccc3ccccc3c2)CSSC[C@H](C(=O)N[C@@H](Cc2ccc3ccccc3c2)C(N)=O)NC1=O`, on Somatostatin receptor, the IC50 came out at 15 nM. Compared with the last compound, the IC50 is about 6.1-fold lower.
Compound `CC(C)[C@H]1NC(=O)[C@H](CCCCN)NC(=O)[C@@H](Cc2c[nH]c3ccccc23)NC(=O)[C@H](Cc2c[nH]cn2)NC(=O)C(NC(=O)[C@@H](N)Cc2cccc(F)c2)CSSCC(C(=O)N[C@@H](Cc2cccc(F)c2)C(N)=O)NC1=O` (stereo in doubt) returned an IC50 against Somatostatin receptor of 137 nM. This IC50 is about 9.1-fold higher than that of the compound before.
On the same count and under the same terms, then `CC(C)[C@H]1NC(=O)[C@H](CCCCN)NC(=O)[C@@H](Cc2c[nH]c3ccccc23)NC(=O)[C@H](Cc2cccnc2)NC(=O)[C@@H](NC(=O)[C@@H](N)Cc2ccc(Br)cc2)CSSC[C@H](C(=O)N[C@@H](Cc2ccc(Br)cc2)C(N)=O)NC1=O`, with 2.7 nM.
Regarding `CC(C)[C@@H]1NC(=O)[C@H](CCCCN)NC(=O)[C@@H](Cc2c[nH]c3ccccc23)NC(=O)[C@H](Cc2cccnc2)NC(=O)[C@H](NC(=O)[C@@H](N)Cc2ccc(F)cc2)CSSC[C@@H](C(=O)N[C@@H](Cc2ccc(F)cc2)C(N)=O)NC1=O`, the Ki is 435 nM in assay [1]; 20 nM in assay [2]; 369 nM in assay [3]; more than 1000 nM in assay [4]; 120 nM in assay [5].
Consider `CC(C)[C@@H]1NC(=O)[C@H](CCCCN)NC(=O)[C@@H](Cc2c[nH]c3ccccc23)NC(=O)[C@H](Cc2cccnc2)NC(=O)[C@H](NC(=O)[C@@H](N)Cc2ccc(C#N)cc2)CSSC[C@@H](C(=O)N[C@@H](Cc2ccc(C#N)cc2)C(N)=O)NC1=O`, for which the Ki is more than 1000 nM in assay [1]; 99 nM in assay [2]; 304 nM in assay [3]; more than 1000 nM in assay [4]; 103 nM in assay [5].
